In ChEMBL document CHEMBL1135349, “Synthesis and evaluation of novel pyrrolidinyl sordaricin derivatives as antifungal agents” (2002):
In brackets after ≈: the same amount, converted by molar mass.

Tests used:
Format in all cases: functional
Candida albicans [1] = assay: Minimum concentration required to inhibit the growth of Candida albicans TIMM3164 was determined
Summary of the method: (§1)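 Yeast cells grown in microplates in RPMI1640 buffered to pH 7.0 at 35 °C, without serum. The MIC is the lowest concentration that inhibits growth by 80%.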

Cryptococcus neoformans = assay: Minimum concentration required to inhibit the growth of Cryptococcus neoformans TIMM1855 was determined
Summary of the method: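 Medium was yeast nitrogen base buffered at pH 7.0, with microplates incubated at 35 °C. The MIC was defined as the lowest concentration producing 80% growth inhibition.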

Candida tropicalis = assay: Minimum concentration required to inhibit the growth of Candida tropicalis ATCC750 was determined; summary of the method: as §1
Candida albicans [2] = assay: Minimum concentration required to inhibit the growth of Candida albicans ATCC 24433 was determined; summary of the method: as §1
Nakaseomyces glabratus = assay: Minimum concentration required to inhibit the growth of Candida glabrata ATCC 90030 was determined; summary of the method: as §1
Candida albicans [3] = assay: Minimum concentration required to inhibit the growth of Candida albicans SANK51486 was determined; summary of the method: as §1
Candida albicans [4] = assay: Minimum concentration required to inhibit the growth of Candida albicans SANK51486 was determined in the presence of horse serum (20%).
Summary of the method: (§2)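 Run in RPMI1640 buffered at pH 7.0 with 20% horse serum added for the incubation, in microplates at 35 °C. The MIC is the lowest concentration inhibiting growth by 80%.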

Candida albicans [5] = assay: Minimum concentration required to inhibit the growth of Candida albicans ATCC 64550 was determined; summary of the method: as §1
Aspergillus fumigatus = assay: Minimum concentration required to inhibit the growth of Aspergillus fumigatus ATCC 26430 was determined
Summary of the method: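 Microplate broth assay in RPMI1640 buffered at pH 7.0, incubated at 30 °C. The MIC was taken as the lowest test concentration giving 80% growth inhibition.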

Candida parapsilosis = assay: Minimum concentration required to inhibit the growth of Candida parapsilosis ATCC 90018 was determined; details: Lodderomyces parapsilosis; summary of the method: as §1
Candida albicans [6] = assay: Minimum concentration required to inhibit the growth of Candida albicans ATCC 24433 was determined in the presence of horse serum (20%).; summary of the method: as §2

Row | SMILES | MIC (Candida albicans [1]) | MIC (Cryptococcus neoformans) | MIC (Candida tropicalis) | MIC (Candida albicans [2]) | MIC (Nakaseomyces glabratus) | MIC (Candida albicans [3]) | MIC (Candida albicans [4]) | MIC (Candida albicans [5]) | MIC (Aspergillus fumigatus) | MIC (Candida parapsilosis) | MIC (Candida albicans [6])
1 | C=C(C)CN1C[C@H](OCC23C[C@@H]4[C@H](C)CC[C@H]4C4(C=O)CC2C=C(C(C)C)C34C(=O)O)O[C@H](C)[C@@H](OC)C1 (some centres undefined) | 0.03 µg/mL (≈ 0.0566 µM) | 0.25 µg/mL (≈ 0.472 µM) | 0.13 µg/mL (≈ 0.245 µM) | 0.03 µg/mL (≈ 0.0566 µM) | 0.25 µg/mL (≈ 0.472 µM) | 0.02 µg/mL (≈ 0.0378 µM) | 0.25 µg/mL | 0.03 µg/mL (≈ 0.0566 µM) | > 16 µg/mL | > 16 µg/mL | 0.5 µg/mL
2 | C/C=C/C=C\C(=O)O[C@H]1[C@H](O)[C@H](OCC23C[C@@H]4[C@H](C)CC[C@H]4C4(C=O)CC2C=C(C(C)C)C34C(=O)O)O[C@H](C)[C@H]1OC (some centres undefined) | 0.5 µg/mL (≈ 0.852 µM) | 0.25 µg/mL (≈ 0.426 µM) | 0.5 µg/mL (≈ 0.852 µM) | 0.5 µg/mL (≈ 0.852 µM) | > 4 µg/mL | 0.25 µg/mL (≈ 0.426 µM) |  | 0.5 µg/mL (≈ 0.852 µM) | > 4 µg/mL | > 4 µg/mL | 4 µg/mL
3 | COc1ccc(CN2C[C@H](OCC34C[C@@H]5[C@H](C)CC[C@H]5C5(C=O)CC3C=C(C(C)C)C45C(=O)O)C[C@@H]2C)cc1 (some centres undefined) | 0.5 µg/mL (≈ 0.933 µM) | > 16 µg/mL | 4 µg/mL (≈ 7.47 µM) | 0.5 µg/mL (≈ 0.933 µM) | 16 µg/mL (≈ 29.9 µM) | 0.25 µg/mL (≈ 0.467 µM) | 0.5 µg/mL | 0.5 µg/mL (≈ 0.933 µM) | > 16 µg/mL | > 16 µg/mL | 1 µg/mL
4 | CC(C)C1=CC2CC3(C=O)[C@@H]4CC[C@@H](C)[C@H]4CC2(CS[C@@H]2C[C@H](C)N(Cc4ccccc4)C2)C13C(=O)O (some centres undefined) | 1 µg/mL (≈ 1.92 µM) | > 16 µg/mL | 4 µg/mL (≈ 7.67 µM) | 0.5 µg/mL (≈ 0.958 µM) | > 16 µg/mL | 0.25 µg/mL (≈ 0.479 µM) | 4 µg/mL | 1 µg/mL (≈ 1.92 µM) | > 16 µg/mL | > 16 µg/mL | 8 µg/mL
5 | CC(C)C1=CC2CC3(C=O)[C@@H]4CC[C@@H](C)[C@H]4CC2(CO[C@@H]2C[C@H](C)N(Cc4ccccc4)C2)C13C(=O)O (some centres undefined) | 2 µg/mL (≈ 3.95 µM) | > 16 µg/mL | 8 µg/mL (≈ 15.8 µM) | 1 µg/mL (≈ 1.98 µM) | > 16 µg/mL | 0.5 µg/mL (≈ 0.989 µM) | 1 µg/mL | 2 µg/mL (≈ 3.95 µM) | > 16 µg/mL | > 16 µg/mL | 4 µg/mL
6 | CC(C)C1=CC2CC3(C=O)[C@@H]4CC[C@@H](C)[C@H]4CC2(CO[C@@H]2C[C@H](C)N(Cc4ccc5c(c4)OCO5)C2)C13C(=O)O (some centres undefined) | 0.5 µg/mL (≈ 0.91 µM) | > 16 µg/mL | 4 µg/mL (≈ 7.28 µM) | 0.25 µg/mL (≈ 0.455 µM) | > 16 µg/mL | 0.13 µg/mL (≈ 0.236 µM) | 0.5 µg/mL | 0.5 µg/mL (≈ 0.91 µM) | > 16 µg/mL | > 16 µg/mL | 1 µg/mL
7 | OC(Cn1cncn1)(Cn1cncn1)c1ccc(F)cc1F [FLUCONAZOLE] | > 4 µg/mL | > 4 µg/mL | 2 µg/mL (≈ 6.53 µM) | 0.5 µg/mL (≈ 1.63 µM) | > 4 µg/mL | 0.25 µg/mL (≈ 0.816 µM) |  | > 4 µg/mL | > 4 µg/mL | 0.5 µg/mL (≈ 1.63 µM) | 
